Measured values as given in publication PMC8837702 (Archives of toxicology, 2021).
Like-named read-outs stand apart in the source and are kept apart here.

What was measured:
NAT1 [1] = biological target: T1, NAT1 (Homo sapiens, UniProt P18440); experiment: Recombinant human NAT1; assay type: biochemical; conditions: for fold less potent than compound 10 towards recombinant human NAT1: in vitro IC50 comparison; for IC50 NAT2/IC50 NAT1: ratio; for IC50 NAT2/IC50 NAT1 / fold lower IC50 for NAT1 versus NAT2: PABA (NAT1) vs SMZ (NAT2)
T1 sequence (P18440 1-290): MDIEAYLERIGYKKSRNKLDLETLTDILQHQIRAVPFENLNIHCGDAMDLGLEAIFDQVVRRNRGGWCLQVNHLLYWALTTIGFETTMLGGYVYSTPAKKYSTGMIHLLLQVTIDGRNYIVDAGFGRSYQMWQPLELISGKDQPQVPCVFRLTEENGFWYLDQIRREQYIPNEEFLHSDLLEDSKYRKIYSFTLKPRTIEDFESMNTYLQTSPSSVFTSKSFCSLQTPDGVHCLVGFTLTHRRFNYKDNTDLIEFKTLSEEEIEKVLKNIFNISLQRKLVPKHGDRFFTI
How it was run: (§1)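 Lysates of S. pombe stably expressing recombinant human NAT1 (10 μM PABA) or NAT2 (10 μM SMZ) were run with 100 μM acetyl-CoA over a test-compound concentration series. Substrate and N-acetylated product were separated and measured by HPLC. IC50 came from nonlinear regression, reported as mean ± SEM (n=3).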

recombinant human NAT2 = biological target: T2, recombinant human NAT2 (Homo sapiens, UniProt P11245); experiment: Recombinant human NAT2; assay type: biochemical; conditions: for inhibition of human NAT2: at concentrations up to 2 mM
T2 sequence (P11245 1-290): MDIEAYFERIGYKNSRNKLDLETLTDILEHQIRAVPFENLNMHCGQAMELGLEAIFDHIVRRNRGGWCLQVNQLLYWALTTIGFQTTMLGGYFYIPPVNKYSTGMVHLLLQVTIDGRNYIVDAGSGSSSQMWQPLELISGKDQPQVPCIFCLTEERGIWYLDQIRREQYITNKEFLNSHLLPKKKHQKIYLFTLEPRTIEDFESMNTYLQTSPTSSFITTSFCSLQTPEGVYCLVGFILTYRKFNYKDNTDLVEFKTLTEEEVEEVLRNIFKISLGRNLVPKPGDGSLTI
How it was run: as §1

NAT2 = experiment: SMZ N-acetylation in situ in cryopreserved human hepatocytes; assay type: cell-based; conditions: 50 μM SMZ, 24 hr, concentrations up to 200 μM
How it was run: (§2)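 Cultured cryopreserved human hepatocytes from five donors, all of intermediate NAT2 acetylator genotype, were incubated for 24 hr with 50 μM PABA or SMZ plus varying test-compound concentrations. Parent substrates and N-acetylated metabolites were separated and quantified by HPLC. Each point is the mean ± SEM over the 5 samples.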

NAT1 [2] = biological target: T1, NAT1; assay type: biochemical; conditions: ABP as substrate
How it was run: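 Recombinant human NAT1 or NAT2 expressed in Schizosaccharomyces pombe, assayed in yeast lysate with 10 μM ABP, 100 μM acetyl-CoA and test compound at 0–200 μM. Substrate and N-acetylated product were separated and quantified by HPLC. The value is the mean ± SD of 3 experiments, with IC50 for each isozyme from nonlinear regression.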

[3] = tested on: endogenous NAT1 in MDA-MB-231 cells; experiment: N-acetylation capacity in MDA-MB-231 cells; assay type: cell-based, human; conditions: 10 μM ABP or PABA, 4 hr
How it was run: (§3)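 Cells grown in DMEM with 10% FBS, penicillin and streptomycin at 37°C, 5% CO2, were taken to confluence. They were then exposed for 4 hr at 37°C to medium with 10 μM ABP or PABA and test compound. Collected medium was acidified with 1/10 volume 1 M acetic acid and spun at 13,000 g for 10 min. The supernatant was analysed by HPLC for N-acetyl products; n=3, mean ± SEM.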

MCF-7 cells = experiment: CytoSelect cell invasion assay, MCF-7; assay type: cell-based, human; conditions: 24 hr, 0, 31.25, 62.5, 125 μM
How it was run: (§4)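 CytoSelect 24-well colorimetric invasion assay: 300,000 cells were seeded and allowed to invade toward medium containing 10% FBS for 24 hr with test compound present. Invasion was expressed as a percentage of the DMSO vehicle control. Mean ± SEM (n=3).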

NAT1 [4] = biological target: T1, NAT1; experiment: PABA N-acetylation in situ in cryopreserved human hepatocytes; assay type: cell-based
How it was run: as §2

MDA-MB-231 cells [5] = experiment: CytoSelect cell invasion assay, MDA-MB-231; assay type: cell-based, human; conditions: 24 hr, 0, 31.25, 62.5, 125 μM
How it was run: as §4

[6] = tested on: endogenous NAT1 in MCF-7 cells; experiment: N-acetylation capacity in MCF-7 cells; assay type: cell-based, human; conditions: 10 μM ABP or PABA, 4 hr
How it was run: as §3

MDA-MB-231 cells [7] = experiment: AlamarBlue cell viability and proliferation, MDA-MB-231; assay type: cell-based, human
How it was run: (§5)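 Cells were seeded in 96-well plates and left 24 hr. They were then treated with test compound (0–250 μM) in their own medium for up to 144 hr: MEBM with supplements for MCF-10A, DMEM with 10% FBS for MDA-MB-231. AlamarBlue (1/10 culture volume) was added 1 hr before each time point at 37°C, then fluorescence read (ex 570, em 580 nm). Mean ± SEM (n=4).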

human NAT1 = experiment: Reversibility of NAT1 inhibition in primary hepatocytes; assay type: cell-based; conditions: 100 or 200 μM for 1 hr, removed, then 10 μM PABA for 5 hr
MCF-10A cells = experiment: AlamarBlue cell viability and proliferation, MCF-10A; assay type: cell-based, human
How it was run: as §5

[8] = biological target: T3, human NAT1 expressed in CHO cells (Homo sapiens, UniProt P18440); experiment: N-acetylation in situ in UV5 CHO cells expressing human NAT1 and CYP1A1; assay type: cell-based
T3 sequence (P18440 1-290): T1 sequence (P18440 1-290)
How it was run: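 UV5 CHO cells (nucleotide excision repair-deficient, XPD mutant) stably transfected with human CYP1A1 and NAT1*4 were plated 24 hr beforehand. Medium was then replaced with α-MEM containing 10 μM PABA or ABP plus test compound. After 2 hr, medium was sampled and N-acetylation quantified by HPLC. Mean ± SD of 3 experiments; IC50 by nonlinear regression.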

NAT1 [9] = conditions: cited from earlier work; for IC50: read-out: IC50 NAT1
[10] = read-out: IC50 for NAT1, in vitro, recombinant in yeast, 10 μM PABA, 100 μM AcCoA, Mean ± SEM (n=3)

1-(9,10-dihydro-8-hydroxy-9,10-dioxo-1-anthracenyl)4-ethyl ester [Analog 1]
fold less potent than compound 10 towards recombinant human NAT1 (NAT1 [1]): over 100 fold | IC50 NAT2/IC50 NAT1 (NAT1 [1]): >11.7 | IC50 (NAT1 [1]; [10]): 171 ± 4.7 µM | inhibition of human NAT2 (recombinant human NAT2): No inhibition

9,10-dihydro-9,10-dioxo-1,2-anthracenediyl diethyl ester [Compound 10]
fold lower IC50 for NAT1 versus NAT2 (NAT1 [1]; in vitro): over 100 fold | IC50 NAT2/IC50 NAT1 (NAT1 [1]): 110 | IC50 (NAT1 [1]; [10]): 0.75 ± 0.2 µM | inhibition of SMZ N-acetylation in cryopreserved human hepatocytes (NAT2): no inhibition | fold lower IC50 for NAT1 versus NAT2, ABP N-acetylation (NAT1 [2]): over 50 fold | N-acetylation of PABA and ABP in MDA-MB-231 [3]: inhibited | cell invasion/migration, MCF-7 (MCF-7 cells): dose-dependent inhibition | IC50 (NAT1 [4]; read-out: IC50, PABA N-acetylation in cryopreserved human hepatocytes, 50 μM PABA, 24 hr, 5 hepatocyte samples of intermediate NAT2 acetylator genotype): 158 ± 22 µM | cell invasion/migration, MDA-MB-231 (MDA-MB-231 cells [5]): dose-dependent inhibition | N-acetylation of PABA and ABP in MCF-7 [6]: inhibited | cell viability, MDA-MB-231 (MDA-MB-231 cells [7]; 4-48 hr, 0-250 μM): did not decrease cell viability | cell proliferation, MDA-MB-231 (MDA-MB-231 cells [7]; 72 and 144 hr): dose-dependent decrease | IC50 (MDA-MB-231 cells [7]; read-out: IC50 for cell proliferation, MDA-MB-231, 72 hr): 32 µM | reversibility of inhibition of PABA N-acetylation (human NAT1): reversible | cell proliferation, MCF-10A (MCF-10A cells; non-tumorigenic cell line, later time points): a decrease in cell proliferation was observed | IC50 (MCF-10A cells; read-out: IC50 for cell proliferation, MCF-10A, 72 hr): 113 µM | IC50 ([8]; read-out: in situ IC50, ABP N-acetylation in CHO cells, ABP as substrate): 81.6 ± 4.4 µM | IC50 ([8]; read-out: in situ IC50, PABA N-acetylation in CHO cells, PABA as substrate): 118 ± 5 µM

9,10-dihydro-9,10-dioxo-1,8-anthracenediyl diethyl ester [Analog 2]
fold less potent than compound 10 towards recombinant human NAT1 (NAT1 [1]): over 100 fold | IC50 NAT2/IC50 NAT1 (NAT1 [1]): >21.3 | IC50 (NAT1 [1]; [10]): 94 ± 6.8 µM | inhibition of human NAT2 (recombinant human NAT2): No inhibition

O=C1NC(=S)S/C1=C/c1cc(I)c(O)c(I)c1 [(5E)-[5-(4-hydroxy-3,5-diiodobenzylidene)-2-thioxo-1,3-thiazolidin-4-one]
fold more selective for NAT1 than NAT2 (NAT1 [9]): 25 fold | IC50 (NAT1 [9]): 0.732 µM

O=C1NC(=S)S/C1=C\c1ccccc1O [(Z)-5-(2-hydroxybenzylidene)-2-thioxothiazolidin-4-one]
IC50 (NAT1 [9]): 101 µM

O=C1c2ccccc2C(=O)c2c1ccc(O)c2O [Analog 3 (Alizarin), 1,2-dihydroxyanthraquinone]
IC50 (NAT1 [1]): 0.886 ± 0.0895 µM | fold lower IC50 for NAT1 versus NAT2 (NAT1 [1]; in vitro): over 100 fold | IC50 NAT2/IC50 NAT1 (NAT1 [1]): 113 | IC50 (recombinant human NAT2): 98.6 ± 9.4 µM | IC50 (NAT1 [4]): 70 ± 1.4 µM
